Laboratory results: paper PMC4775309 (Biochemistry, 2016)

How the values were obtained:
Assay in all cases: Fluorescence quenching binding assay, NADPH-free apoenzyme
[1] = target: T1, wild-type EryKR3^0 (Saccharopolyspora erythraea, UniProt Q03132)
T1 sequence (Q03132 1132-1297 limits assumed): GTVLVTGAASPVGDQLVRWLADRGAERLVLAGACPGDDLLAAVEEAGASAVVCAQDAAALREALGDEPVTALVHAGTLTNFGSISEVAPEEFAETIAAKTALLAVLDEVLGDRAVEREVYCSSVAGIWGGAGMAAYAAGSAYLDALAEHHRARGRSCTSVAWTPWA
Summary of the method: (§1)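 Cofactor removed by dialysis, 36 h, against 50 mM potassium phosphate pH 7.5 with 1 M KBr, 5 mM EDTA and 10% glycerol, then 36 h into 50 mM sodium phosphate pH 7.5 with 10% glycerol. Apoenzyme (1 μM) titrated with (±)-2-methyl-3-ketopentanoyl-SNAC (0–50 mM final), 20 min at room temperature. Fluorescence read at pH 7.2 and 30 °C (ex 280, em 338 nm). Quenching (Fapo−Fobs) fitted to a one-site saturation model for Kd.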

[2] = target: T2, wild-type PicKR3^0 (Streptomyces venezuelae, UniProt Q9ZGI4)
T2 sequence (Q9ZGI4 1150-1343 limits assumed): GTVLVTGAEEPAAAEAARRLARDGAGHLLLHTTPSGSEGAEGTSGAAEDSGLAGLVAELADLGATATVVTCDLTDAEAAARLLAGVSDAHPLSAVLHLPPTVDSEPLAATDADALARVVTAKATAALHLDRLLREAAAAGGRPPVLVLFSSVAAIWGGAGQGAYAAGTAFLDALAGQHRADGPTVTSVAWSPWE
Summary of the method: as §1

[3] = target: wild-type EryKR1 (Saccharopolyspora erythraea, UniProt Q03131)
Sequence of wild-type EryKR1 (Q03131 1613-1790 limits assumed): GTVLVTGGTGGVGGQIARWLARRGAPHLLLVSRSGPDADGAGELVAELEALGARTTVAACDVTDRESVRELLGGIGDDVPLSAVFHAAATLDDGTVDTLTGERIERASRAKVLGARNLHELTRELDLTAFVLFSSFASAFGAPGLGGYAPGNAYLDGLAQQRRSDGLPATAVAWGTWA
Summary of the method: as §1

`CCC(=O)C(C)C(=O)SCCNC(C)=O` (racemic) [compound 1, (±)-2-methyl-3-ketopentanoyl-N-acetycysteamine (SNAC) thioester] was tested, and the Kd [1] was 8 ± 0.4 mM, the Kd [2] was 5 ± 0.3 mM and the Kd [3] was 7.7 ± 0.4 mM.
